From article PMC4869831 (Nature structural & molecular biology, 2011)

Assays:
ATR = ATR (Mus musculus, UniProt Q9JKK8); assay type: cell-based; conditions: increasing doses of caffeine
Outline: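 3T3 TopBP1-ER mouse cells (15000/well) were plated the day before on gelatine-coated wells. Graded caffeine doses were added for 15 min at 37 °C, then 4-OHT for 60 min at 37 °C. Cells were paraformaldehyde-fixed and stained for γH2AX by immunofluorescence. Automated 10x imaging gave mean γH2AX per DAPI-masked nucleus from ≥300 cells/well. Values were normalized to no-4-OHT (min) and 4-OHT-only (max) controls. Error bars s.d.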

IGF-IR = conditions: equally potent on both kinases in vitro; cited from earlier work

Sequence of ATR (Q9JKK8 whole entry): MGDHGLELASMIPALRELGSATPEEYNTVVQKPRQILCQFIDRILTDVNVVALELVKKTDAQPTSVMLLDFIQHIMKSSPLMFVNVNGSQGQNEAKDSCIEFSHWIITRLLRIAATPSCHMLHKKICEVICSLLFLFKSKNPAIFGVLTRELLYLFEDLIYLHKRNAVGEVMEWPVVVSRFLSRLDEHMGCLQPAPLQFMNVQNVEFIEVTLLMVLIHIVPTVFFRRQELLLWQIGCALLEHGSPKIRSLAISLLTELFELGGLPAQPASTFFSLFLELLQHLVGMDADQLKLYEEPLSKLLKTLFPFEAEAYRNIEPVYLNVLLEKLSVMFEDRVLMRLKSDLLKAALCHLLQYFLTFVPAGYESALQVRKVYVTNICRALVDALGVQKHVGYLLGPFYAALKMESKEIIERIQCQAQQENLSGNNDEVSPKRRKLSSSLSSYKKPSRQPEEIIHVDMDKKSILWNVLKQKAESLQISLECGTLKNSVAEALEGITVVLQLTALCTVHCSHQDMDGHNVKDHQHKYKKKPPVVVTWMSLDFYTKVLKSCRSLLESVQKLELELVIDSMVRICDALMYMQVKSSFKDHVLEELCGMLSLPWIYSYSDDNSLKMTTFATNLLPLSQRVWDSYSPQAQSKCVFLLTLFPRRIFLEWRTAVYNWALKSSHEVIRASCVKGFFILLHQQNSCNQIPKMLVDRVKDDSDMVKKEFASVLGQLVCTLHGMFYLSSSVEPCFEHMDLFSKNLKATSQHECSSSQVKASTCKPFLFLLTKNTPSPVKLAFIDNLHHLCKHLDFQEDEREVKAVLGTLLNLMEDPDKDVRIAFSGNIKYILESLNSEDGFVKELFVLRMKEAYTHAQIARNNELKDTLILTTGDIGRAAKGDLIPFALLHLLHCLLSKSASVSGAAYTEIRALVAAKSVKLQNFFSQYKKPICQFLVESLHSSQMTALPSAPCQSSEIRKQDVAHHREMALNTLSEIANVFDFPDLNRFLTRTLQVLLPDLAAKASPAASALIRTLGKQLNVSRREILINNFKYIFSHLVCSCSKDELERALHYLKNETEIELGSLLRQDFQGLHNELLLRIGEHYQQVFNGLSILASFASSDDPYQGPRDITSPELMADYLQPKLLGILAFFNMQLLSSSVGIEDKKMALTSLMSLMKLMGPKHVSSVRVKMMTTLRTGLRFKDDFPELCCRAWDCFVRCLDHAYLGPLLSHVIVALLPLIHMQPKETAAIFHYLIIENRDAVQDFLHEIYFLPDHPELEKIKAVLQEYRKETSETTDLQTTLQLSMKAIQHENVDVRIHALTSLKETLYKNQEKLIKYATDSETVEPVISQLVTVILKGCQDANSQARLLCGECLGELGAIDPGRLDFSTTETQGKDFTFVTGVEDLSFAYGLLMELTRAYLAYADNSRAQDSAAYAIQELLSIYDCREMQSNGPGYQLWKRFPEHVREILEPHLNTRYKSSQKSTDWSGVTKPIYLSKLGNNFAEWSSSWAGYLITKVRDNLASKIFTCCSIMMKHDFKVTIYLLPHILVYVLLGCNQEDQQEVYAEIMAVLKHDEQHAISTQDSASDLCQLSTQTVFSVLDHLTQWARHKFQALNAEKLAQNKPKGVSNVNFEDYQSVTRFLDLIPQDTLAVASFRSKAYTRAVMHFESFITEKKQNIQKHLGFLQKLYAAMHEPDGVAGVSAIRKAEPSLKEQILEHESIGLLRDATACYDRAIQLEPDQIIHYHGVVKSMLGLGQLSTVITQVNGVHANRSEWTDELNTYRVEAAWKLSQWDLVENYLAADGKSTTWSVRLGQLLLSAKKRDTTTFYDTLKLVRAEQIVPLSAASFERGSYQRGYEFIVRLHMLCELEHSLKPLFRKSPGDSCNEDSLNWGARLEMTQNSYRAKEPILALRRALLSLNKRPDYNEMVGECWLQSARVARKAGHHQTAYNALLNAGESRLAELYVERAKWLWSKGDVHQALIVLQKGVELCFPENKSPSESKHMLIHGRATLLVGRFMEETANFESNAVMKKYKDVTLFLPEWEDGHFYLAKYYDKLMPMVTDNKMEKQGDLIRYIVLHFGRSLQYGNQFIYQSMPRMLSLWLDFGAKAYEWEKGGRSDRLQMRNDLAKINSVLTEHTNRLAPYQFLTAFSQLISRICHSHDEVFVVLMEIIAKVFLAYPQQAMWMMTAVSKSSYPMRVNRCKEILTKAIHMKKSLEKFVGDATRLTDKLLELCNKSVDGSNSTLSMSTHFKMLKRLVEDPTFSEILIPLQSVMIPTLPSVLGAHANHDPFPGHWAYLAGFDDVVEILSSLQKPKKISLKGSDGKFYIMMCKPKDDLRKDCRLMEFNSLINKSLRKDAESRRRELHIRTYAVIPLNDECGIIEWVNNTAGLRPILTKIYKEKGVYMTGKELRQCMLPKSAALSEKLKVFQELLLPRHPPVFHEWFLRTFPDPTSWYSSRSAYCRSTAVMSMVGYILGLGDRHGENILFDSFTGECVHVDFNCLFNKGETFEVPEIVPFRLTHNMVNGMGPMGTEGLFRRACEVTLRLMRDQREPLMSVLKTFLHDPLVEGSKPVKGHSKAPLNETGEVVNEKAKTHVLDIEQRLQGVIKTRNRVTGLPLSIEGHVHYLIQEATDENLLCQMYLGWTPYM

nuclear γH2AX signal induced by 4-OHT (ATR) | SMILES | selectivity against IGF-IR vs InsR in cellulo (IGF-IR) [fold]
stepwise decrease in the γH2AX signal | Cn1c(=O)c2c(ncn2C)n(C)c1=O [Caffeine] | 
 | Nc1ncnc2c1c(-c1cccc(OCc3ccccc3)c1)cn2[C@H]1C[C@@H](CN2CCC2)C1 [NVP-AEW541] | 26
